Calls of active or inactive are those of the source. The rule behind the calls is not given here.
Experiments:
K562 = experiment: Cytotoxicity against human K562 cells by SRB method; assay type: functional
Procedure, shortened: (§1)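 NCI-60 in vitro drug screening panel. Values are the molar concentrations giving 50% growth inhibition (GI50) and total growth inhibition (TGI).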

mTORC1 (Homo sapiens) = mTORC1 (Homo sapiens) (UniProt P42345+Q8N122+Q9BVC4); experiment: Inhibition of mTORC1 in human HeLa cells assessed as inhibition of S6 kinase phosphorylation at T389 up to 100 nM after 30 mins by Western blotting analysis; assay type: cell-based
Chain of mTORC1 (Homo sapiens) (Q8N122 whole entry, looked up, other chains not shown): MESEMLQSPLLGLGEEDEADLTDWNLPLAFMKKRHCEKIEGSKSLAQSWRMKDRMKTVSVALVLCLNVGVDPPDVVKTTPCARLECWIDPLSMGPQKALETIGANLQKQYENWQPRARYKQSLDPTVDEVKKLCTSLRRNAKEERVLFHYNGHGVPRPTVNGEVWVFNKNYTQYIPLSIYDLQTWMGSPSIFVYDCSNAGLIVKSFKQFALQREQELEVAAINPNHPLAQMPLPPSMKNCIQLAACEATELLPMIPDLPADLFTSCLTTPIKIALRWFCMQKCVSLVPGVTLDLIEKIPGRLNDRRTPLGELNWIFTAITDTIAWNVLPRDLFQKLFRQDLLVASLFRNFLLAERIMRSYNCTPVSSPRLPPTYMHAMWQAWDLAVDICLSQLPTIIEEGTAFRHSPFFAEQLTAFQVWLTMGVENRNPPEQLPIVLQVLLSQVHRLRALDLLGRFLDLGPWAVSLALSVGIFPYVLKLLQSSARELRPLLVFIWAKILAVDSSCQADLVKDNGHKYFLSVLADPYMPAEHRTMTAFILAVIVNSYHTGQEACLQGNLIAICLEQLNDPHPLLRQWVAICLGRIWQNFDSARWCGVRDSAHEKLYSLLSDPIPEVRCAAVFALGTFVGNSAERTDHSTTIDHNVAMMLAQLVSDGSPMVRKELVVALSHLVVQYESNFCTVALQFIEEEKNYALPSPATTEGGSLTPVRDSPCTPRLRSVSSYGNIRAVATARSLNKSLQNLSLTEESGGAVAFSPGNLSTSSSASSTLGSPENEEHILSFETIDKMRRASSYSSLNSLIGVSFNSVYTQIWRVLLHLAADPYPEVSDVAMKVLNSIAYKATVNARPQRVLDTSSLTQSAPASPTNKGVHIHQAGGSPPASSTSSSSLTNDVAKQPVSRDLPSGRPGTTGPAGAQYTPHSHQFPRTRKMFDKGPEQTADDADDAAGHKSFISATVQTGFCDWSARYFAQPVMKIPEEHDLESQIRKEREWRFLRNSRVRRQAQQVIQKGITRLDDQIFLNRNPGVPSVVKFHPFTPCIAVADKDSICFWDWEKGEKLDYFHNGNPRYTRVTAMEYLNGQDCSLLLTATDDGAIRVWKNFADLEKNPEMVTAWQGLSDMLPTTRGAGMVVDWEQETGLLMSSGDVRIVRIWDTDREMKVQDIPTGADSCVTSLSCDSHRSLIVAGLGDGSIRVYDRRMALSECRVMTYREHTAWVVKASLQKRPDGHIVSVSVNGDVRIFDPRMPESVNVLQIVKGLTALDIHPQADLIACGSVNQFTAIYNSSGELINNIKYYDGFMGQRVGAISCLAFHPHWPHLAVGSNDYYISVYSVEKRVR
Chain of mTORC1 (Homo sapiens) (Q9BVC4 whole entry, looked up, other chains not shown): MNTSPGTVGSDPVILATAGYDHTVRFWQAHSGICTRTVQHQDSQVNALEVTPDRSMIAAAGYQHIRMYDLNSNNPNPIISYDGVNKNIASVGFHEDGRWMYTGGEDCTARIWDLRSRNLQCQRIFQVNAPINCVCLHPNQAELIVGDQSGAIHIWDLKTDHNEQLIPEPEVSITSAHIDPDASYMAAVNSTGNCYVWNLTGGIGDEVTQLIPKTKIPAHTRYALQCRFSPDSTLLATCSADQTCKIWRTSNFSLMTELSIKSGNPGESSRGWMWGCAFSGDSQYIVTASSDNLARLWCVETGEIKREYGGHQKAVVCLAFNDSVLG
Procedure, shortened: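 HeLa whole-cell lysates after vehicle or compound treatment; equal protein on SDS-PAGE, PVDF blot probed for S6 kinase, P-T389-S6 kinase and actin, ECL detection.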

HL-60(TB) = experiment: Cytotoxicity against human HL-60(TB) cells by SRB method; assay type: functional
Procedure, shortened: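 Tested in the NCI-60 in vitro screening panel. GI50 is the molar concentration giving 50% growth inhibition, and TGI is the molar concentration giving total growth inhibition.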

SF-268 = experiment: Cytotoxicity against human SF268 cells by SRB method; assay type: functional; procedure, shortened: as §1
M14 = experiment: Cytotoxicity against human M14 cells by SRB method; assay type: functional; procedure, shortened: as §1
HeLa [1] = experiment: Increase in H3K9 methylation in human HeLa cells assessed as high H3K9me3 expression at 200 nM after 1 to 24 hrs by immunoblotting analysis; assay type: functional, cell-based
Procedure, shortened: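 HeLa cells treated with vehicle or 200 nM for 1–24 h; log-phase cells lysed with protease inhibitors, equal protein by SDS-PAGE, PVDF transfer, probed for H3K9me3 and actin, ECL detection.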

[2] = Cytotoxicity against human P-gp expressing SKOV3-M6/6 cells by SRB assay; assay type: functional
Procedure, shortened: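 SRB assay in SK-OV-3/MDR-1-6/6 cells, a single-cell clone of SKOV-3/MDR1 (P-gp). Percent cell growth follows Boyd et al. GI50 was derived from dose–response curves of percent growth. Results are mean ± SE of n = 3 or 4 independent experiments. Relative resistance is calculated against parental SK-OV-3.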

RXF 393 = experiment: Cytotoxicity against human RXF393 cells by SRB method; assay type: functional; procedure, shortened: as §1
ACHN = experiment: Cytotoxicity against human ACHN cells by SRB method; assay type: functional; procedure, shortened: as §1
UACC-62 = experiment: Cytotoxicity against human UACC62 cells assessed as reduction of colony formation incubated for 4 hrs followed by compound washout measured after 14 days relative to vehicle-treated control; assay type: functional, cell-based
Procedure, shortened: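 Clonogenic test: 600 UACC-62 cells (RPMI1640, 10% FBS, gentamicin) adhered, exposed 4 h to vehicle (DMSO) or compound, washed with DPBS, fresh medium, grown 14 days; fixed, 0.5% crystal violet in 10% methanol, colonies counted; duplicate/triplicate, n = 2–4 experiments; one-way ANOVA with Dunnett's vs vehicle.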

[3] = Cytotoxicity against human HCT116 cells by SRB method; assay type: functional; procedure, shortened: as §1
KM12 = experiment: Cytotoxicity against human KM12 cells by SRB method; assay type: functional; procedure, shortened: as §1
[4] = Cytotoxicity against human OVCAR8 cells by SRB method; assay type: functional; procedure, shortened: as §1
SNB-19 = experiment: Cytotoxicity against human SNB19 cells by SRB method; assay type: functional
Procedure, shortened: (§2)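 NCI-60 in vitro screen panel of human tumor lines; GI50 (molar concentration giving 50% growth inhibition) and TGI (total growth inhibition) taken from dose–response data.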

HeLa [5] = experiment: Cytotoxicity against human HeLa cells assessed as reduction of colony formation incubated for 4 hrs followed by compound washout measured after 14 days relative to vehicle-treated control; assay type: functional, cell-based
Procedure, shortened: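 HeLa cells (300) were plated in dishes and treated with vehicle (DMSO) or compound for 4 h. They were then washed with DPBS and given fresh medium. After 14 days, colonies were fixed, stained with 0.5% crystal violet in 10% methanol and counted. Analysis was one-way ANOVA with Dunnett's post hoc test against vehicle.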

U-251 = experiment: Cytotoxicity against human U251 cells by SRB method; assay type: functional; procedure, shortened: as §2
Mus musculus = experiment: Toxicity in athymic nude mouse xenografted with human UACC62 cells assessed as rapid and persistent weight loss at 2 mg/kg, ip; assay type: organism-based, UACC-62; set-up: dose 2 mg/kg, route intraperitoneal; conditions: in vivo
A498 = experiment: Cytotoxicity against human A498 cells by SRB method; assay type: functional; procedure, shortened: as §1
SK-MEL-28 = experiment: Cytotoxicity against human SK-MEL-28 cells by SRB method; assay type: functional; procedure, shortened: as §1
NCI-H522 = experiment: Cytotoxicity against human NCI-H522 cells by SRB method; assay type: functional; procedure, shortened: as §1
RPMI-8226 = experiment: Cytotoxicity against human RPMI8226 cells by SRB method; assay type: functional; procedure, shortened: as §1
NCI-H226 = experiment: Cytotoxicity against human NCI-H226 cells by SRB method; assay type: functional; procedure, shortened: as §1
LOX IMVI = experiment: Cytotoxicity against human LOXIMVI cells by SRB method; assay type: functional; procedure, shortened: as §1
MOLT-4 = experiment: Cytotoxicity against human MOLT4 cells by SRB method; assay type: functional; procedure, shortened: as §1
SW-620 = experiment: Cytotoxicity against human SW620 cells by SRB method; assay type: functional; procedure, shortened: as §2
DU-145 = experiment: Cytotoxicity against human DU145 cells by SRB method; assay type: functional; procedure, shortened: as §1
HCC 2998 = experiment: Cytotoxicity against human HCC2998 cells by SRB method; assay type: functional; procedure, shortened: as §1
A549 = experiment: Cytotoxicity against human A549 cells by SRB method; assay type: functional; procedure, shortened: as §1
SK-MEL-2 = experiment: Cytotoxicity against human SK-MEL-2 cells by SRB method; assay type: functional; procedure, shortened: as §1
HOP-62 = experiment: Cytotoxicity against human HOP62 cells by SRB method; assay type: functional; procedure, shortened: as §1
[6] = read-out: LC50 (the source's name)

CC(C)[C@@]12SS[C@]3(C(=O)N1C)[C@@H](O)[C@]1(C45c6ccccc6N[C@H]4N4C(=O)[C@@]6(CO)SS[C@@]4(C(=O)N6C)[C@H]5O)c4ccccc4N[C@@H]1N3C2=O (stereo partly drawn)
GI50 (K562): 14.8 nM
TGI (K562): 115 nM
CC50 (K562; [6]): > 50000 nM
inhibition (mTORC1 (Homo sapiens)): inactive
GI50 (HL-60(TB)): 26.3 nM
TGI (HL-60(TB)): 195 nM
CC50 (HL-60(TB); [6]): > 50000 nM
GI50 (SF-268): 22.4 nM
TGI (SF-268): 107 nM
CC50 (SF-268; [6]): 417 nM
GI50 (M14): 13.5 nM
TGI (M14): 53.7 nM
CC50 (M14; [6]): 182 nM
Activity (HeLa [1]): Active
GI50 [2]: 33 nM
GI50 (RXF 393): 7.8 nM
TGI (RXF 393): 14.8 nM
CC50 (RXF 393; [6]): 28.2 nM
GI50 (ACHN): 15.5 nM
TGI (ACHN): 60.3 nM
CC50 (ACHN; [6]): 234 nM
Activity (UACC-62): Dose-dependent effect
GI50 ([3]; HCT-116): 12.3 nM
TGI ([3]; HCT-116): 51.3 nM
CC50 ([3]; HCT-116, read-out: LC50 (the source's name)): 162 nM
GI50 (KM12): 19.5 nM
TGI (KM12): 87.1 nM
CC50 (KM12; [6]): 295 nM
GI50 ([4]; OVCAR-8): 9.5 nM
TGI ([4]; OVCAR-8): 19.1 nM
CC50 ([4]; OVCAR-8, read-out: LC50 (the source's name)): 38 nM
GI50 (SNB-19): 112 nM
TGI (SNB-19): 513 nM
CC50 (SNB-19; [6]): 1660 nM
Activity (HeLa [5]): Dose-dependent effect
GI50 (U-251): 17.8 nM
TGI (U-251): 61.7 nM
CC50 (U-251; [6]): 178 nM
Activity (Mus musculus): Toxic
GI50 (A498): 9.8 nM
TGI (A498): 28.2 nM
CC50 (A498; [6]): 105 nM
GI50 (SK-MEL-28): 12.6 nM
TGI (SK-MEL-28): 38 nM
CC50 (SK-MEL-28; [6]): 135 nM
GI50 (NCI-H522): 8.5 nM
TGI (NCI-H522): 17.8 nM
CC50 (NCI-H522; [6]): 38 nM
GI50 (RPMI-8226): 12.3 nM
TGI (RPMI-8226): 34.7 nM
CC50 (RPMI-8226; [6]): > 50000 nM
GI50 (NCI-H226): 10 nM
TGI (NCI-H226): 24 nM
CC50 (NCI-H226; [6]): 72.4 nM
GI50 (LOX IMVI): 8.3 nM
TGI (LOX IMVI): 21.4 nM
CC50 (LOX IMVI; [6]): 46.8 nM
GI50 (MOLT-4): 13.2 nM
TGI (MOLT-4): 67.6 nM
CC50 (MOLT-4; [6]): > 50000 nM
GI50 (SW-620): 8.3 nM
TGI (SW-620): 31.6 nM
CC50 (SW-620; [6]): 129 nM
GI50 (DU-145): 14.8 nM
TGI (DU-145): 53.7 nM
CC50 (DU-145; [6]): 200 nM
GI50 (HCC 2998): 53.7 nM
TGI (HCC 2998): 115 nM
CC50 (HCC 2998; [6]): 246 nM
GI50 (A549): 26.3 nM
TGI (A549): 93.3 nM
CC50 (A549; [6]): 263 nM
GI50 (SK-MEL-2): 9.8 nM
TGI (SK-MEL-2): 20.4 nM
CC50 (SK-MEL-2; [6]): 43.7 nM
GI50 (HOP-62): 11.7 nM
TGI (HOP-62): 30.9 nM
CC50 (HOP-62; [6]): 110 nM

Source: ChEMBL document CHEMBL3351594, “Cytotoxic dimeric epipolythiodiketopiperazines from the ascomycetous fungus Preussia typharum” (J Nat Prod, 2014)
